This is an account of results in ChEMBL document CHEMBL4706704, “Potential of substituted quinazolines to interact with multiple targets in the treatment of cancer” (Bioorg Med Chem, 2021).

Assay [1] concerns the target T1, Platelet-derived growth factor receptor beta (Homo sapiens, UniProt P09619). As to the kind of experiment: Inhibition of PDGFRbeta in human SH-SY5Y cells preincubated for 60 mins followed by PDGF stimulation and measured after 10 mins by ELISA. It is filed as cell-based.
Assay [2] can be described thus: Induction of microtubule depolymerization in rat A10 cells incubated for over night by immunofluorescence method. It is filed as cell-based. In a few lines: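 Rat A-10 cells were exposed overnight, fixed in cold methanol and stained for microtubules by indirect immunofluorescence with a β-tubulin antibody.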
The test system of assay [3] is A-431. As to the kind of experiment: Cytotoxicity against human A-431 cells assessed as reduction in cell viability by Sulforhodamine B assay. It is filed as functional, cell-based.
For assay [4], the system named is SK-OV-3. Nature of the assay: Cytotoxicity against human SK-OV-3 cells over expressing MDR1-6/6 assessed as reduction in cell viability by Sulforhodamine B assay. It is filed as functional, cell-based. In a few lines: (§1)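 SRB assay for antiproliferative/cytotoxic effect. HeLa WT-βIII and SK-OV-3-MDR1-6/6 lines were generated as described earlier and run alongside their parental lines.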

Assay [5] in a line: Resistant index, ratio of IC50 for cytotoxicity against human SK-OV-3 cells over expressing MDR1-6/6 cells to IC50 for cytotoxicity against human SK-OV-3 cells. Type of assay: functional.
The species named for assay [6] is Bos taurus. As to the kind of experiment: Displacement of [3H]-colchicine from bovine brain tubulin at 5 uM after 10 mins by DEAE-cellulose filter method relative to control. It is filed as tissue-based. In a few lines:
(§2)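 Tubulin 0.1 mg/mL (1.0 μM) incubated at 37 °C with 5.0 μM [3H]colchicine and inhibitor at 1.0 or 5.0 μM.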

The subject of assay [7] is U-251. Nature of the assay: Cytotoxicity against human U-251 cells assessed as reduction in cell viability by Sulforhodamine B assay. Type of assay: functional, cell-based.
In assay [8] the test system is MDA-MB-435. Nature of the assay: Antiproliferative activity against human MDA-MB-435 cells assessed as reduction in cell viability by Sulforhodamine B assay. It is filed as functional, cell-based. The essentials: (§3)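 SRB proliferation/cytotoxicity assay; parental lines obtained from ATCC. The HeLa WT-βIII line was generated as described in earlier work. IC50 is the average of at least 3 independent experiments, each run with triplicate points.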

Assay [9] is described as follows: Ratio of EC50 for induction of microtubule depolymerization in rat A10 cells to IC50 for antiproliferative activity against human MDA-MB-435 cells.
A short description of assay [10]: Resistant index, ratio of IC50 for cytotoxicity against human HeLa cells expressing WT-beta3 to IC50 for cytotoxicity against human HeLa cells. Type of assay: functional.
Assay [11] has as its target T2, Epidermal growth factor receptor (Homo sapiens, UniProt P00533). As to the kind of experiment: Inhibition of EGFR in human A431 cells preincubated for 60 mins followed by EGF stimulation and measured after 10 mins by ELISA. Type of assay: cell-based, A-431.
For assay [12], the species on record is Bos taurus. As to the kind of experiment: Displacement of [3H]-colchicine from bovine brain tubulin at 1 uM after 10 mins by DEAE-cellulose filter method relative to control. It is filed as tissue-based. In a few lines: as §2
The subject of assay [13] is HeLa. As to the kind of experiment: Cytotoxicity against human HeLa cells over expressing WT-beta3 assessed as reduction in cell viability by Sulforhodamine B assay. It is filed as functional, cell-based. In a few lines: as §3
Assay [14] deals with HeLa. Nature of the assay: Cytotoxicity against human HeLa cells assessed as reduction in cell viability by Sulforhodamine B assay. Type of assay: functional, cell-based. The essentials:
as §1

The target of assay [15] is T3, Vascular endothelial growth factor receptor 2 (Homo sapiens, UniProt P35968). As to the kind of experiment: Inhibition of VEGFR2 in human U251 cells preincubated for 60 mins followed by VEGF stimulation and measured after 10 mins by ELISA. Type of assay: cell-based, U-251.
T3 sequence (P35968 whole entry): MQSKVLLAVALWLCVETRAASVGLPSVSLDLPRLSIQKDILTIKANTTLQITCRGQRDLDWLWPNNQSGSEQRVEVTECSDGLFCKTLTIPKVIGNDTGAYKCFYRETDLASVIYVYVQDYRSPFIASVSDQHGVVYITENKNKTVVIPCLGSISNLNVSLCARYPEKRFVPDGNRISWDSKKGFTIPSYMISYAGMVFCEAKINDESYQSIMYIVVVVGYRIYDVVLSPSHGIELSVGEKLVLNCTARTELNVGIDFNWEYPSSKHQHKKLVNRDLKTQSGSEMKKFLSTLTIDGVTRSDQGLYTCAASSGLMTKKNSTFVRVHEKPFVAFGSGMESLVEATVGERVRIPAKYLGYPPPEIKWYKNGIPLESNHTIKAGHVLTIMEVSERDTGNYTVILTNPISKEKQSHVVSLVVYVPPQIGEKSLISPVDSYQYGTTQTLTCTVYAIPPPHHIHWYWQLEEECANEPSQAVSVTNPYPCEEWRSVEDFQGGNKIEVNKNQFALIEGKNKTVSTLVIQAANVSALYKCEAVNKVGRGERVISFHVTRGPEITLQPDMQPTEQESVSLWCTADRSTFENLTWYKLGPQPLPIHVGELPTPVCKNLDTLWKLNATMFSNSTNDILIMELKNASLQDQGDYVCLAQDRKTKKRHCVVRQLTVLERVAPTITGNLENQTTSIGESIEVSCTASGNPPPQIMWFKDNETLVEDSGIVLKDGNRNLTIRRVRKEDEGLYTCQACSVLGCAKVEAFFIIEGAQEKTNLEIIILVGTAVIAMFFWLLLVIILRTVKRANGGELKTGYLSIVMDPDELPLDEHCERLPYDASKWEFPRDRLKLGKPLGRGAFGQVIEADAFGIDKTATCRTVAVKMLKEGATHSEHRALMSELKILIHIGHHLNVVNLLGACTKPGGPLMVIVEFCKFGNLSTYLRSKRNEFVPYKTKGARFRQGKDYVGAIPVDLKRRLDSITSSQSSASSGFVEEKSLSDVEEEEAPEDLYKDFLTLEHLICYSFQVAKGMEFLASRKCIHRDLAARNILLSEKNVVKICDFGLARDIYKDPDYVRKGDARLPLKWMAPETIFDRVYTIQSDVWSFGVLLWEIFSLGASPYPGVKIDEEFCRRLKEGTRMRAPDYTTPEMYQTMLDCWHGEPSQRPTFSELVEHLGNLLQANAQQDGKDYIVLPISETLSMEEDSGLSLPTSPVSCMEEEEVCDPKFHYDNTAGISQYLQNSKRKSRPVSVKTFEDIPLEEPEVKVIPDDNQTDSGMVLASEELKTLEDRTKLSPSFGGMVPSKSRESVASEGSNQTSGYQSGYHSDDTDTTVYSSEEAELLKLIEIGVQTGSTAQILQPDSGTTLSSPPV
In assay [16] the test system is SK-OV-3. Nature of the assay: Cytotoxicity against human SK-OV-3 cells assessed as reduction in cell viability by Sulforhodamine B assay. Type of assay: functional, cell-based. The essentials: as §3
Assay [17] relates to Chorioallantoic membrane. Nature of the assay: Antiangiogenic activity in Leghorn chicken fertilized egg chorioallantoic membrane assessed as reduction in VEGF/bFGF stimulated neovascularization after 40 hrs by microscopic based CAM assay. The following applies: Gallus gallus. Type of assay: functional, tissue-based. In a few lines: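 VEGF/bFGF applied at saturation to a testing disk on the CAM. Compounds at various doses were added to the same disk 8 h later, then incubated 40 h more. Vessels were counted in 5–7 grids at 7.5X. Values are percent of growth-factor-only. IC50 by non-linear regression, 2–3 experiments, 2–5 replicates each.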

In assay [18] the target is T3, Vascular endothelial growth factor receptor 2. As to the kind of experiment: Potency index, ratio of IC50 for erlotinib to IC50 for test compound for inhibition of VEGFR2 in human U251 cells. It is filed as cell-based. The following applies: U-251.
Assay [19] has as its target T1, Platelet-derived growth factor receptor beta. As to the kind of experiment: Potency index, ratio of IC50 for erlotinib to IC50 for test compound for inhibition of PDGFRbeta in human SH-SY5Y cells. Type of assay: cell-based.
Assay [20] has the same target. Nature of the assay: Potency index, ratio of IC50 for sunitinib to IC50 for test compound for inhibition of PDGFRbeta in human SH-SY5Y cells. It is filed as cell-based.
The target in assay [21] is T3, Vascular endothelial growth factor receptor 2. Nature of the assay: Potency index, ratio of IC50 for sunitinib to IC50 for test compound for inhibition of VEGFR2 in human U251 cells. The following applies: U-251. Type of assay: cell-based.
Assay [22] deals with T2, Epidermal growth factor receptor. Nature of the assay: Potency index, ratio of IC50 for sunitinib to IC50 for test compound for inhibition of EGFR in human A431 cell. The note with it: A-431.
The test system of assay [23] is Chorioallantoic membrane. As to the kind of experiment: Potency index, ratio IC50 for erlotinib to IC50 for test compound for antiangiogenic activity in Leghorn chicken fertilized egg chorioallantoic membrane. Type of assay: functional, tissue-based. The note with it: Gallus gallus.

pEC50, pIC50: −log10 of the molar value.

T2 sequence (P00533 whole entry): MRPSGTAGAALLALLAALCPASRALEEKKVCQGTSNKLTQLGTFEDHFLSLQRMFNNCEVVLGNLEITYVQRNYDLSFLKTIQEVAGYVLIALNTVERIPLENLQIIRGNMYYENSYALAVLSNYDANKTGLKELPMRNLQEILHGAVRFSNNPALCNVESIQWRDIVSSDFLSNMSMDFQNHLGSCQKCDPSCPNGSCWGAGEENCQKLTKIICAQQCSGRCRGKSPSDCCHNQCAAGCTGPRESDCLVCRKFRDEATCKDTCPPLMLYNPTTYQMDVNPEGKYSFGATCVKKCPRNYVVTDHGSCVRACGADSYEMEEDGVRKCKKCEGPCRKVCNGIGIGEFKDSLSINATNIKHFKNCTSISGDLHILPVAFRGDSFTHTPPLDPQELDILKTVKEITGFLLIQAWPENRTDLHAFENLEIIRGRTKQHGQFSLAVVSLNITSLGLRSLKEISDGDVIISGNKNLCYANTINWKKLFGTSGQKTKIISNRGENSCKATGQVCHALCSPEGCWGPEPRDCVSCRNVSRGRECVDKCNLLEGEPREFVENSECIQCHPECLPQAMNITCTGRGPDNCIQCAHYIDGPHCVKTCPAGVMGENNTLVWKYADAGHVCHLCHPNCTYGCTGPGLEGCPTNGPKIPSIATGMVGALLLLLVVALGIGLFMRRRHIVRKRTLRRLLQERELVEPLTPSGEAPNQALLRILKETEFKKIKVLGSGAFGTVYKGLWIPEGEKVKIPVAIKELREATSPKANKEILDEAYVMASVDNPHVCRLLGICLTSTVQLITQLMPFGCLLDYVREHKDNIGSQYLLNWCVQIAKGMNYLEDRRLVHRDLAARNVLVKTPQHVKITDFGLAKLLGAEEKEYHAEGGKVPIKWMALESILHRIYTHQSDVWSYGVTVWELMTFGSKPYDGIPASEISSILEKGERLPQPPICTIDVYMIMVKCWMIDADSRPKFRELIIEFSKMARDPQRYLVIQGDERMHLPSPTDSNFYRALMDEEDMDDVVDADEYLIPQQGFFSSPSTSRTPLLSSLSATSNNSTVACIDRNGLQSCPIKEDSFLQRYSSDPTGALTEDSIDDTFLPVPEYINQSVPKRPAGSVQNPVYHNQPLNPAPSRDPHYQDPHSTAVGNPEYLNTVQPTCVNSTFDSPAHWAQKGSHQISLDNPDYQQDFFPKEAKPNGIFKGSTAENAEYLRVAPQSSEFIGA
T1 sequence (P09619 whole entry): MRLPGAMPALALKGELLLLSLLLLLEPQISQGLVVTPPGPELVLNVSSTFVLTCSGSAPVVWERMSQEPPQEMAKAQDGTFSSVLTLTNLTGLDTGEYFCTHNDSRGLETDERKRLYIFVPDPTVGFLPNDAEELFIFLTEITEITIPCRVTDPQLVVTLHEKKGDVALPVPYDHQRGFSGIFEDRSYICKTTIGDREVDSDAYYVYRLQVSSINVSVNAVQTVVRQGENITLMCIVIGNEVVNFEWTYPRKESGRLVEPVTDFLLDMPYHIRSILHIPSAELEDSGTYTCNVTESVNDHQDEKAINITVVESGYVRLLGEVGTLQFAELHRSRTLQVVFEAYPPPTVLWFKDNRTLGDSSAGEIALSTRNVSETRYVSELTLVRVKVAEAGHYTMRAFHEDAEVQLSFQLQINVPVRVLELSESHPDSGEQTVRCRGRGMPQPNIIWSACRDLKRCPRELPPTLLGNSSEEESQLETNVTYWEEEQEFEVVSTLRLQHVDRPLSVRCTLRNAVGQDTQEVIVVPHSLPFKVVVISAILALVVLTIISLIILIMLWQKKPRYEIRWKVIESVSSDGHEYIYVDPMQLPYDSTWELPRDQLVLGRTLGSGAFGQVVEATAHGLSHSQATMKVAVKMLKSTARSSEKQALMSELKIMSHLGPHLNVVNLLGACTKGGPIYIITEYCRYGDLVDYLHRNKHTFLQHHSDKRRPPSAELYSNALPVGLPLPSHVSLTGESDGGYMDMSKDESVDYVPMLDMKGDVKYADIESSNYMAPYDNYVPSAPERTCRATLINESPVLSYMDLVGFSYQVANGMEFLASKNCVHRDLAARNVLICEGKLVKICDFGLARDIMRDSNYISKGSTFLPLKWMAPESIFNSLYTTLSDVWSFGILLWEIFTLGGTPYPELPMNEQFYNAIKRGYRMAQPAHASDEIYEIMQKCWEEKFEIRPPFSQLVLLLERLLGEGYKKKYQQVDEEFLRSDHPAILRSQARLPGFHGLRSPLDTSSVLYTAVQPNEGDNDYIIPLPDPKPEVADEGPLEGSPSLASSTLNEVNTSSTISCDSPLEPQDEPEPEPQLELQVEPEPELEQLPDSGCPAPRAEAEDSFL

With `COc1cccc2cc(N(C)c3nc(C)nc4ccccc34)ccc12`, the pIC50 in assay [1] was 7.53; in assay [3], 8.28; in assay [4] it was 8.46; in assay [7] it was 8.38; in assay [8], 8.70; in assay [11], 7.97. In addition, the pIC50 in assay [13] is 8.77; in assay [14] it was 8.60; in [15] it was 7.77; in assay [16] it was 8.54. The same compound gave a pEC50 in assay [2] of 8.62. Besides, the “Ratio IC50” value amounted to 1.2 in assay [5] and 0.7 in assay [10]. Besides, the inhibition in [6] turned out to be 98%; in assay [12], 88%. Also, the Ratio in assay [9] stood at 1.2.

On to `COc1ccc(N(C)c2ncnc3ccccc23)cc1`, for which, in [2], the pEC50 was 8.09. In addition, the pIC50 is 7.84 in [4], 8.15 in [8], 8.07 in [14] and 7.98 in assay [16]. Also, the entries for the “Ratio IC50” value in assay [5] and in [10] were 1.4 and 0.9, respectively. In addition, the Ratio in assay [9] worked out at 1.2.

In the case of `COc1ccc(N(C)c2nc(Cl)nc3ccccc23)cc1`, the pIC50 in assay [1] was 7.12; in assay [17] it was 3.89; in assay [3], 8.92; in [7] it was 7.49; in assay [11], 8.44; in assay [15], 7.01. Moreover, the figures for the inhibition in [6] and in [12] were 99% and 92%, respectively.

Consider `COc1ccc2c(c1)CCCN2c1nc(Cl)nc2ccccc12`, for which the pIC50 in [1] was 7.09; in assay [17], 4.38; in [3], 8.74; in assay [4] it was 9.00; in [7], 7.83; in [8] it was 9.15. In addition, the pIC50 in assay [14] was 9.22; in assay [15], 7.26; in assay [16], 9.10. Besides, the pEC50 in assay [2] is 8.70.

Regarding `COc1ccc(N(C)c2nc(C)nc3ccccc23)cc1` [VERUBULIN], the pIC50 in assay [1] is 8.25; in assay [17] it was 5.55; in assay [3] it was 9.05; in assay [4] it was 8.59; in assay [8], 8.77; in [11], 8.55. The pIC50 was 8.82 in [13], 8.70 in assay [14], 8.08 in assay [15] and 8.66 in [16]. Further, the pEC50 in assay [2] was 8.68. The “Ratio IC50” value worked out at 1.2 in assay [5]; 15 in assay [18]; 2 in [19]; 15 in [20]; 2 in [21]; 0.8 in [10]. Moreover, in [22], the Ratio IC50 was 61. For the same compound, the Ratio in assay [9] was determined as 1.2.

For the compound `CSc1ccc(N(C)c2nc(C)nc3ccccc23)cc1`, the pIC50 in [1] was 6.64; in [3], 8.54; in assay [7] it was 8.31; in [11], 8.06; in assay [15], 7.83. For the same compound, the inhibition in assay [6] came out at 99%; in assay [12], 91%.

The compound `COc1ccc(/C=C\c2cc(OC)c(OC)c(OC)c2)cc1O` [COMBRETASTATIN A4] had a pEC50 in assay [2] of 8.01.

Turning to `COc1cccc2cc(N(C)c3nc(Cl)nc4ccccc34)ccc12`, the pEC50 in assay [2] is 8.72. The pIC50 in assay [4] is 8.59; in assay [8] it was 8.85; in [13], 8.80; in assay [14] it was 8.55; in [16], 8.55. Besides, the results for the “Ratio IC50” value in assay [5] and in assay [10] were 0.9 and 0.6, respectively. Besides, the Ratio in [9] stood at 1.4.

Take `COc1ccc2c(c1)CCCN2c1ncnc2ccccc12`: the pIC50 in [1] is 7.27; in assay [3], 7.79; in assay [4] it was 7.63; in [7], 7.56; in assay [8] it was 7.91; in assay [11], 7.31. Further, the pIC50 in assay [13] is 7.88; in assay [14], 7.77; in [15], 6.95; in [16], 7.74. In assay [2], the pEC50 is 7.63. The “Ratio IC50” value in [5] is given as 1.3; in [10], 0.8. In addition, the Ratio in assay [9] is given as 1.9.

Regarding `C#Cc1cccc(Nc2ncnc3cc(OCCOC)c(OCCOC)cc23)c1` [ERLOTINIB], the pIC50 in assay [17] was 5.51.

`COc1ccc2c(c1)CCCN2c1nc(C)nc2ccccc12`: the pIC50 is 8.11 in assay [1]; 5.51 in [17]; 8.60 in [3]; 8.66 in assay [4]; 8.51 in assay [7]; 8.96 in assay [8]. For the same compound, the pIC50 is 8.30 in assay [11]; 8.92 in assay [13]; 8.92 in assay [14]; 8.03 in assay [15]; 8.82 in [16]. The same compound had a pEC50 in assay [2] of 8.52. Further, the results for the “Ratio IC50” value in [5], in assay [10] and in [23] were 1.5, 1 and 9.4, respectively. Also, the Ratio in [9] is recorded as 2.7.

Compound `CSc1ccc(N(C)c2nc(Cl)nc3ccccc23)cc1` showed a pEC50 in assay [2] of 8.57. In addition, the pIC50 is 8.46 in assay [4]; 8.57 in assay [8]; 8.49 in assay [13]; 8.30 in assay [14]; 8.48 in [16]. Besides, the “Ratio IC50” value is reported as 1.1 in [5] and 0.6 in [10]. Further, the Ratio in [9] came to 1.

Take `CSc1ccc(N(C)c2ncnc3ccccc23)cc1`: the pEC50 in assay [2] is 7.91. The pIC50 in [4] was 7.81; in [8] it was 8.11; in assay [13], 8.14; in assay [14] it was 8.07; in assay [16], 7.87. The figures for the “Ratio IC50” value in assay [5] and in assay [10] were 1.1 and 0.6, respectively. Further, in assay [9], the Ratio was found to be 1.6.
